The target in one data set is P2Y purinoceptor 6 (Homo sapiens, UniProt Q15077). In words: Agonist activity at human GFP-tagged P2Y6 receptor expressed in human 1321N1 cells assessed as intracellular calcium mobilization by fura2/AM-based fluorescence spectrophotometry. The format is functional, cell-based. In short, it runs like this: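 Human P2Y2, P2Y4 or P2Y6 receptors with GFP fusion, stably expressed in 1321N1 astrocytoma cells (no endogenous P2X/P2Y), selected with 0.5 mg/mL G418. Cells on coverslips at ~80% density were loaded with 2 µM fura 2/AM plus 0.02% pluronic acid in Na-HBS pH 7.4 for 30 min at 37 °C. Nucleotide was superfused at 37 °C, usually 10^-8 to ≥10^-5 M, sometimes to 10^-4 M. Read-out was 340/380 nm excitation ratio at 510 nm emission. Values are mean maximal amplitude ± SE.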
On the technique in general: Calcium flux is commonly read through the fluorescence of an indicator in the cells.

The target in data set [1] is T1, NPP3 (ectonucleotide pyrophosphatase/phosphodiesterase family member 3) (Homo sapiens, UniProt O14638).
T1 sequence (O14638 whole entry): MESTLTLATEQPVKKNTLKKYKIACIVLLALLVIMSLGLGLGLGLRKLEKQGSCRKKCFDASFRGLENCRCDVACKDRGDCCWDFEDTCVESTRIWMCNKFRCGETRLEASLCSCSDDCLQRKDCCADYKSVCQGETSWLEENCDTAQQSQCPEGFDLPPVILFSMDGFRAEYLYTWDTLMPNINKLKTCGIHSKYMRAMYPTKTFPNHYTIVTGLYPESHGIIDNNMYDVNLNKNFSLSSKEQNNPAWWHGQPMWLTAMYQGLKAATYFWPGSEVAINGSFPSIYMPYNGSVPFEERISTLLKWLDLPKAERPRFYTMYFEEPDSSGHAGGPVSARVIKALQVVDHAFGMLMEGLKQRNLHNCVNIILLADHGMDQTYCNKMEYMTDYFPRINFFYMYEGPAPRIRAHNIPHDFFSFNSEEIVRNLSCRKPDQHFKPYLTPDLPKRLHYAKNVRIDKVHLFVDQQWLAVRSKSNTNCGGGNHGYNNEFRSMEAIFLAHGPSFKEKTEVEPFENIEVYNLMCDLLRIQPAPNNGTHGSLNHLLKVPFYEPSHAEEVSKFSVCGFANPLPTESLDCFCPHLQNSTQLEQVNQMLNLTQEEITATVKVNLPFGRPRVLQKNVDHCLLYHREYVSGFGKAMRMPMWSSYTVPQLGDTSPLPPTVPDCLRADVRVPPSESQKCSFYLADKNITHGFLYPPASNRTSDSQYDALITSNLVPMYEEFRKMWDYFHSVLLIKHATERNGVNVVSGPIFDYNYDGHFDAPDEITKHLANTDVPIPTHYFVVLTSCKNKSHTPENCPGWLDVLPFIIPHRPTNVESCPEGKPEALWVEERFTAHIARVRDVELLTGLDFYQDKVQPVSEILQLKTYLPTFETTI
Kind of data set: Hydrolytic stability of the compound assessed as human NPP3-mediated hydrolysis after 3 hrs by HPLC analysis. The format is ADME. The settings on record: human NPP3 enzyme, read-out: Activity. The gist of the method: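 Human NPP1 (56.15 µg) or NPP3 (57.78 µg) extract was pre-incubated 3 min at 37 °C in 1 mM CaCl2, 200 mM NaCl, 10 mM KCl, 100 mM Tris pH 8.5. Reaction was started with 4 mM compound stock and stopped after 2 h (NPP1) or 3 h (NPP3) in ice-cold 1 M perchloric acid, then neutralized with KOH. HPLC measured the nucleoside monophosphate peak area minus a no-enzyme acid control. Mean ± S.D. of two experiments.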

Data set [2] deals with Serum. Kind of data set: Drug metabolism in human serum assessed as nucleoside 5'-monophosphate formation incubated up to 24 hrs by HPLC analysis. The format is ADME, cell-free. In short, it runs like this: (§1)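 Samples held 0.1 mg compound with human blood serum (180 µL) and RPMI-1640 (540 µL) at 37 °C for 0–24 h. At each time point they were heated to 80 °C for 30 min, treated with CM Sephadex, centrifuged and chloroform-extracted. Analysis was reverse-phase HPLC on peak integrals. Degradation was taken relative to a no-serum control carried through the same workup, and half-lives came from the time course.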

Data set [3] relates to Serum. Kind of data set: Drug metabolism in human serum assessed as nucleoside formation incubated up to 24 hrs by HPLC analysis. The format is ADME, cell-free. In short, it runs like this: as §1
Data set [4] is described as follows: Half life in human serum by HPLC analysis. The format is ADME, cell-free. The gist of the method: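 Compound (0.1 mg) incubated with human blood serum and RPMI-1640 medium at 37 °C for 0–24 h. Samples taken at 0.5–12 h intervals, heated to 80 °C for 30 min, treated with CM Sephadex and extracted with chloroform. Analysed by reverse-phase HPLC. Degradation from peak integration, corrected against a serum-free control given the same workup.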

Data set [5] concerns the target T2, NPP1 (ectonucleotide pyrophosphatase/phosphodiesterase family member 1) (Homo sapiens, UniProt P22413).
T2 sequence (P22413 whole entry): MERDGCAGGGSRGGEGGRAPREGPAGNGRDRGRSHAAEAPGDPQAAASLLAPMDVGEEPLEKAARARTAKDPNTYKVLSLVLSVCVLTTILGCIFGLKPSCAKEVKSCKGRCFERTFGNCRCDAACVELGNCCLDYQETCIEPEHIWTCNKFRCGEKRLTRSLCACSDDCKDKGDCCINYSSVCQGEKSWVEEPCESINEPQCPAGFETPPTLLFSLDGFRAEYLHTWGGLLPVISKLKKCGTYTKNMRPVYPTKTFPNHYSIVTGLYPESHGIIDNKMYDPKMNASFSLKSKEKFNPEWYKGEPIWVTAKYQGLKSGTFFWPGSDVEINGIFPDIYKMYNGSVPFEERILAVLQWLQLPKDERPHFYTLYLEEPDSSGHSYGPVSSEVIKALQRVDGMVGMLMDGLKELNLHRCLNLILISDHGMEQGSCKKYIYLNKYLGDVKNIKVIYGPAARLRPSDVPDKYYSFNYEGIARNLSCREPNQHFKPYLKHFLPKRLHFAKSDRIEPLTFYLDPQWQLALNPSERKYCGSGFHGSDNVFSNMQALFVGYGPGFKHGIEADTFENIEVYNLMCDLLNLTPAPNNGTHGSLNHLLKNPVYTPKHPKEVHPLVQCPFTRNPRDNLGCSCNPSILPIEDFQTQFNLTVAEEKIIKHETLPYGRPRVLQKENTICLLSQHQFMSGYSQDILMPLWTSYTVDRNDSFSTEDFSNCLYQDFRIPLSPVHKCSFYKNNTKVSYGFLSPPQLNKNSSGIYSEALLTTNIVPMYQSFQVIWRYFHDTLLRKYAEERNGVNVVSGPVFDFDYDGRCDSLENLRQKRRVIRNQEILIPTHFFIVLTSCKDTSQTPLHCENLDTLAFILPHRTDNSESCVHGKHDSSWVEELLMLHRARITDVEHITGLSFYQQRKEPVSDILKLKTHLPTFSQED
Kind of data set: Hydrolytic stability of the compound assessed as human NPP1-mediated hydrolysis after 2 hrs by HPLC analysis. The settings on record: human NPP1 enzyme, read-out: Activity. The format is ADME. The gist of the method:
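Human NPP1 extract (56.15 µg) pre-incubated 3 min at 37 °C in 1 mM CaCl2, 200 mM NaCl, 10 mM KCl, 100 mM Tris pH 8.5. Reaction started with 4 mM compound stock and stopped at 2 h in ice-cold 1 M perchloric acid, then neutralized with KOH. Reverse-phase HPLC. Nucleoside monophosphate peak area taken minus an acid-treated no-enzyme control. Mean of two experiments.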

Data set [6] in a line: Drug degradation in KCl/HCl buffer assessed as inorganic phosphate formation by 31P-NMR analysis at pH 1.4. The format is physicochemical. In short, it runs like this:
(§2)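 Sodium salt dissolved in KCl/HCl buffer pH 1.4 containing D2O, held at 37 °C. 31P NMR spectra taken at 15 min, 1 h or 24 h intervals, about every 24 h in multi-day runs. Hydrolysis rate taken from change in integration of one starting-material phosphate signal over time, fit to a pseudo-first-order model.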

A short description of data set [7]: Drug degradation in KCl/HCl buffer assessed as 5-OMe-uridine-H-phosphonate formation by 31P-NMR analysis at pH 1.4. The format is physicochemical. The gist of the method:
as §2

P2Y purinoceptor 6, sequence (Q15077 whole entry, the tested form may be a part): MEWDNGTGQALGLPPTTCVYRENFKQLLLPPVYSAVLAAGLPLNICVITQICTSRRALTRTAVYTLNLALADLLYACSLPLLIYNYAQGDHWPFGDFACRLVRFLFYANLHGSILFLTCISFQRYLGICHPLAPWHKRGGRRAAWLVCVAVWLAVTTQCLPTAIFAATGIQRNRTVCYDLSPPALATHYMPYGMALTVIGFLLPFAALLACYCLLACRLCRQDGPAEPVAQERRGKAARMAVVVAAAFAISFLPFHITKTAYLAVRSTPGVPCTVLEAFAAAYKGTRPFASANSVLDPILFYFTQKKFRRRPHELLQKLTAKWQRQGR

For `B[P@@](=O)(OC[C@H]1O[C@@H](n2cc(OC)c(=O)[nH]c2=O)[C@H](O)[C@@H]1O)OP(=O)(O)O`, on P2Y purinoceptor 6, the EC50 (usually the concentration at which the effect is half-maximal) is 8 nM. Moreover, the metabolised at 3 h in data set [1] came to 28%. For the same compound, the Drug metabolism result in the data set on Serum [2] and in the data set with Serum [3] was “Active” each time. Also, the half-life (as a rule, the time in which the quantity being followed falls by half) in data set [4] was 21 h. Also, in data set [5], the metabolised at 2 h was 15%.
For the compound `[BH3-][P@@](=O)(OC[C@H]1O[C@@H](n2cc(OC)c(=O)[nH]c2=O)[C@H](O)[C@@H]1O)OP(=O)([O-])[O-].[Na+].[Na+].[Na+]`, the Drug degradation entry in data set [6] and in data set [7] was “Active” each time.

The record behind these values is ChEMBL document CHEMBL2086311, “UDP made a highly promising stable, potent, and selective P2Y6-receptor agonist upon introduction of a boranophosphate moiety” (Bioorg Med Chem, 2012).
